Neddyl block – inhibitors of cullin neddylation, primary screen, biochemical, TR-FRET, uHTS, NAE and Ubc12; calls only at 25 µM; AID 651699, 2012; NEDD8-conjugating enzyme Ubc12 (Homo sapiens) + NEDD8-activating enzyme E1 regulatory …; 0.58% of 360,000 active; in the data active = inhibition above about 36%
FID counter – compounds displacing fluorescent DNA intercalator, primary screen, artefact control for HCV NS3 helicase inhibitor project, biochemical, FID fluorescence; DNA fluorescent intercalator displacement; 0.17% of 290,000 active; inhibition, % at 7.9 µM; in the data active = inhibition above about 37%;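 note: 0% = vehicle and 100% = reference compound; higher means more ethidium bromide displaced from hairpin DNA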
UBC13 inh – UBC13 polyubiquitin chain formation inhibitors, primary screen, biochemical, TR-FRET, uHTS; Ubiquitin-conjugating enzyme E2 N (Homo sapiens), P61088; inhibition, % at 20 µM; 0.47% of 330,000 active; AID 485273, 2010; in the data active = inhibition above about 45%, passing the limit was not always enough; inconclusive = no clear call, values can overlap the other calls
RAD54 branch – inhibitors of human RAD54 branch migration, primary screen, biochemical, fluorescence, single point; DNA repair and recombination protein RAD54-like (Homo sapiens), Q92698; RAD54 Holliday junction branch migration, FAM/BHQ fluorescence; inhibition, % at 10.4 µM; 0.14% of 360,000 active;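 active = mean normalized replicate activity at least 40 and at least half of replicates scoring 40 or more; inconclusive = only one of the two criteria met; inactive = mean below 40 and under half of replicates reaching 40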;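 note: 0% = median of neutral control wells and 100% = median of positive control wells; inhibitors cause a drop in the FAM fluorescence signal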
Apaf-1 inh – inhibitors of human Apaf-1 apoptosome, primary screen, biochemical, DEVD-Rh110 fluorescence, uHTS | Apoptotic protease-activating factor 1 (Homo sapiens), O14727 | reconstituted apoptosome caspase-3 activity | inhibition, % at 20 µM | 0.71% of 330,000 active | AID 489030, 2010; active = inhibition of at least 40% at 20 µM;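 note: plate controls were DMSO wells for no effect and DEVD-CHO caspase inhibitor wells for full effect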
Target sequence (O14727 whole entry, looked up): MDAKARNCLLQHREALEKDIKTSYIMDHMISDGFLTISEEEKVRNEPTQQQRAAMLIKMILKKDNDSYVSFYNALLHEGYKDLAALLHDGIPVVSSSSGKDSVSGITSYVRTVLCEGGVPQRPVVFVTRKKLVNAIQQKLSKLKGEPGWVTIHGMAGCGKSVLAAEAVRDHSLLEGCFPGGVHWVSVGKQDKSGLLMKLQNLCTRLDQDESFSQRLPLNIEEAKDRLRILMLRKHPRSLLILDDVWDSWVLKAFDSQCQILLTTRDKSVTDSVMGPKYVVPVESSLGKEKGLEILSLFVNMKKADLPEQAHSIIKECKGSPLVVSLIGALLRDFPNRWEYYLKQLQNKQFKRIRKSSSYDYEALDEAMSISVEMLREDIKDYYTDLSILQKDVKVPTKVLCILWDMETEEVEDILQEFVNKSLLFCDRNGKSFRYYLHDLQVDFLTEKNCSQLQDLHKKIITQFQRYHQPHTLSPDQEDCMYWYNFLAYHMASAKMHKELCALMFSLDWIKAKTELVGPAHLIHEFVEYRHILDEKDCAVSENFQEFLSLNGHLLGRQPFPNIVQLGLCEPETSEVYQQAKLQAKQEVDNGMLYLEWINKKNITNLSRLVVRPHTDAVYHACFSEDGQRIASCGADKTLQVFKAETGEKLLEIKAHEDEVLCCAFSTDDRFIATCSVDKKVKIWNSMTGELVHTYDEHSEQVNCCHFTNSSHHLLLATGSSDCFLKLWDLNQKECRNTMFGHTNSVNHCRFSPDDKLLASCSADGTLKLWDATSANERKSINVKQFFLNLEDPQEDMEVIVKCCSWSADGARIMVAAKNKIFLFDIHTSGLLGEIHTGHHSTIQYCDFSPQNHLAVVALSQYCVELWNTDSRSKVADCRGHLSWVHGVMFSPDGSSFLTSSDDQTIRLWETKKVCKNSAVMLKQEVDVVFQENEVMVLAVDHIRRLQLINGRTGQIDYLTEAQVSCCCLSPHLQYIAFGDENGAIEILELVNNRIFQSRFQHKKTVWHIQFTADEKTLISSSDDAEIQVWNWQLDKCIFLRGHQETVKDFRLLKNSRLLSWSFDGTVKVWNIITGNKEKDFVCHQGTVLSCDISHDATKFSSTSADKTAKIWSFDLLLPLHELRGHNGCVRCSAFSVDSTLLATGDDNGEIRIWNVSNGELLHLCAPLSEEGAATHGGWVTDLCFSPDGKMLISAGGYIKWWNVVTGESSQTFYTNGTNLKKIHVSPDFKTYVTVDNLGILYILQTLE
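System: Apoptosome proteins | Medium: Hepes pH 7.5 with detergent and BSA | Also added: Cytochrome c trigger plus (Z-DEVD)2-Rh110 caspase-3 substrate | Incubation: 30 min compound preincubation, 50 min activation, room temperature | Detection: Rhodamine 110 fluorescence at Ex 480/Em 540 nm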
RAD52 inh – RAD52 DNA annealing inhibitors, primary screen, biochemical, FRET, single point, set 2; 0.46% of 360,000 active; recombinant RAD52 DNA annealing, FRET fluorescence; DNA repair protein RAD52 homolog (Homo sapiens), P43351; inhibition, % at 18.7 µM;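 active = every replicate showing at least 50% inhibition; inconclusive = mean inhibition at least 50% but not in every replicate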
Casp3 UBC13 ctr – CASP3 inhibitor validation, counterassay for project on UBE2N polyubiquitination blockers, biochemical, one dose. inhibition, % at 20 µM. Recombinant caspase-3, Caspase-Glo 3/7 luminescence, 60 min. shares compounds with UBC13 inh. 4% of 1,400 active;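 active = mean inhibition across replicates above about 26%, limit read from the data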;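 note: plate controls were DMSO with caspase-3 for no effect and DMSO wells lacking enzyme for full effect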
UBC13 conf – UBC13 polyubiquitination inhibitors, single-point retest, confirmation, biochemical, TR-FRET, single concentration | shares compounds with UBC13 inh | inhibition, % at 10 µM | 68% of 1,400 active | AID 488859, 2010; in the data active = inhibition above about 45%; inconclusive = no clear call, values can overlap the other calls
Apaf-1 inh conf – Apaf-1 inhibitors, single-dose retest, confirmation, biochemical, fluorescence, DEVD-Rh110, 20 µM | reconstituted apoptosome, caspase-3 DEVD-Rh110 fluorescence | inhibition, % at 20 µM | shares compounds with Apaf-1 inh | 25% of 1,800 active;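 active = mean inhibition of at least 40% at 20 µM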;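 note: plate controls were DMSO wells for no effect and DEVD-CHO caspase inhibitor control wells for full effect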
Rh110 interf inh – Rh110 fluorescence interference by putative Apaf-1 inhibitors, confirmation, artefact control for Apaf-1 inhibitor project, biochemical, 20 µM; shares compounds with Apaf-1 inh; quenched caspase reaction; activation (fluorescence interference), % at 20 µM; 1,800 tested, under 10 active; AID 504615, 2011;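 active = signal rise of 40% or more at 20 µM, treated as a fluorescence artifact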
Fluor interf inh – fluorescence interference of Apaf-1 inhibitor hits, dose response, artefact control for Apaf-1 inhibitor project; 460 tested, under 10 active; IC50, µM; fluorescence interference counterscreen, Apaf-1 assay format; AID 588538, 2011; shares compounds with Apaf-1 inh; call rule not given here
DNA binding – DNA binding of candidate compounds, dose response, artefact control for RAD54 inhibitor project, biochemical, fluorescence polarization, cherry-pick. shares compounds with RAD54 branch. Acridine orange-DNA displacement, 20 min. AC50, µM (series often up to 35 µM), for the others: at the highest dose activity change, negative = DNA binding. 8% of 460 active. AID 651673, 2012;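 active = signal drop giving an AC50 within twice the top valid tested concentration of each sample, actives reach about 35 µM in these data; inactive = activity opposite to expected, plus the rest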;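 note: polarization loss reports compound binding to salmon sperm DNA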
Neddyl inh conf – blockade of NEDD8 conjugation to cullin – biochemical, TR-FRET, single concentration, confirmation. shares compounds with Neddyl block. TR-FRET cullin neddylation biochemical assay. calls only at 25 µM. 13% of 1,800 active; in the data active = inhibition above about 40%;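 note: neddylation substrate is the cullin 1 ring ligase complex with SKP2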
* hit, by the source's call; i = inactive; ? = inconclusive; . = no result shown; + = active, no number. This is a sample that favours compounds with a hit; in the whole collection about 1.6% have one here.

SMILES | Neddyl block | FID counter | UBC13 inh | RAD54 branch | Apaf-1 inh | RAD52 inh | Casp3 UBC13 ctr | UBC13 conf | DNA binding | others
CC1CCCCN1CCNC(=O)c1cc2c(=O)n(C)c3ccccc3c2n1C (stereo not given) | i | 12.3 | 46.5* | 56.7* | 15.3 | -2.1 | 1.8 | 46.3* | -23.5%
CN(C)CCCn1c(SCC(=O)Nc2nc(-c3cccc(Br)c3)cs2)nc2ccccc2c1=O | i | 8.1 | 116.0* | ? | 29.0 | 2.0 | 1.9 | 134.3* | -19.1%
O=c1oc2ccccc2c(NC2CCCCC2)c1NS(=O)(=O)c1ccc(Br)cc1 | i | -28.5 | -6.1 | 4.8 | 15.6 | . | . | . | .
CCOc1ccccc1CNC(=O)CCCC(=O)n1nc(C)c2ccccc21 | i | -32.4 | 19.3 | -10.9 | 17.5 | -20.4 | . | . | .
CCc1ccc2[nH]c(=O)c(C(c3nnnn3CCOC)N3CCN(c4ccc(F)cc4)CC3)cc2c1 (stereo not given) | i | -12.9 | -0.2 | -2.1 | 8.7 | . | . | . | .
COc1ccc(Cn2cc3c(-c4ccc(F)cc4)nnc-3c3cc(OC)c(OC)cc32)cc1 | . | 4.3 | 87.3* | 63.9* | 34.5 | -242.5 | -2.3 | 39.2 | 0.3%
CCOC(=O)c1c(NC(C)=O)sc2c(OCC(O)CNC(C)(C)C)c(Br)ccc12 (stereo not given) | i | 22.1 | 45.5* | ? | 13.4 | . | -6.0 | 74.2* | -12.0%
COc1ccc2c3c(n(C)c2c1)[C@H](CO)N(C(=O)CN1CCOCC1)CC31CN(C(=O)CC2CC2)C1 | . | . | . | . | . | -2.1 | . | . | .
CCN(CC)CCOC(=O)c1ccc(N/C=C(/C#N)c2nc(-c3ccc(OC)cc3)cs2)cc1 | + | 6.0 | 96.4* | . | 35.3 | -5.2 | -0.4 | 129.6* | . | Neddyl inh conf=i
CN1CCN(c2ccc(NC(=O)c3ccc(Oc4ccccc4)cc3)cc2)CC1 | i | 20.2 | 21.4 | -7.9 | 17.4 | 12.8 | . | . | .
CCc1ccc(N(C(=O)c2snc(C(N)=O)c2N)C(C(=O)NC2CCCC2)c2ccco2)cc1 (stereo not given) | + | -37.3 | 63.4* | -11.6 | 7.6 | 2.3 | 0.0 | 67.0* | . | Neddyl inh conf=i
Cc1ccc(S(=O)(=O)Nc2ccc3c(c2)C(=O)N([C@@H](C)CO)C[C@@H](C)[C@@H](CN(C)C(=O)NC2CCCCC2)OCCCC[C@@H](C)O3)cc1 | . | . | . | -9.1 | . | -32.9 | . | . | .
Cc1cc(N)c2cc(NC(=O)/C=C/c3ccccc3Cl)ccc2n1 | + | 31.0 | 117.1* | 0.4 | 64.3* | . | -0.8 | 128.8* | . | Apaf-1 inh conf=77.4*;Rh110 interf inh=-3.4;Fluor interf inh=>100
CC(C)C[C@H]1CN=C(Nc2ccccc2)N1CC1CCC(C(C)(C)C)CC1 (stereo not given in full) | i | . | 86.9* | 22.4 | 56.0* | . | -2.4 | 72.9* | . | Apaf-1 inh conf=23.1;Rh110 interf inh=14.3
C[C@H](CO)N1C[C@H](C)[C@@H](CN(C)C(=O)CN(C)C)Oc2cc(C3=CCCCC3)ccc2S1(=O)=O | . | . | . | -2.4 | . | 37.8 | . | . | .
COc1cc(NC(=O)c2cccnc2Sc2ccc(C)c(C)c2)cc(OC)c1OC | i | -7.5 | -4.7 | ? | -35.5 | . | . | . | -2.5%
CCN(CC)CCNC(=O)c1cc2c(=O)n(C)c3ccccc3c2s1 | . | 9.4 | 55.2* | 61.9* | 2.2 | 30.7 | 0.7 | 62.4* | -14.5%
CCOC(=O)c1cnc2ccc(C)cc2c1NCCN1CCOCC1 | i | 7.6 | -2.9 | ? | 1.6 | 4.3 | . | . | -15.8%
CC1(C)Cc2c(sc(NC(=O)c3ccc4c(c3)OCCO4)c2C(N)=O)C(C)(C)N1 | + | 17.0 | 54.6* | 18.6 | 4.3 | -11.0 | -3.9 | 70.2* | . | Neddyl inh conf=i
C=CC(=O)Nc1ccc(N(C)c2ccnc(Nc3ccc(N4CCN(C)CC4)cc3)n2)cc1 | i | . | 85.3* | 74.6* | 61.6* | 100.4* | 1.7 | 76.6* | 4.0% | Apaf-1 inh conf=24.8;Rh110 interf inh=5.8
COc1ccc(-c2cc(C(=O)N(C)CC(=O)Nc3ccccc3C(F)(F)F)c3ccccc3n2)cc1OC | i | . | . | -23.5 | . | -24.8 | . | . | .
Cc1cc(C)cc(N(C(=O)c2snc(C(N)=O)c2N)C(C(=O)NCC2CCCO2)c2cccs2)c1 (stereo not given) | + | -32.8 | 65.6* | . | 19.8 | -16.8 | 2.4 | 70.7* | . | Neddyl inh conf=i
CN1C(=O)c2cc(NC(=O)C3CCOCC3)ccc2OC[C@@H]2O[C@H](CC(=O)NCC3CC3)CC[C@@H]21 | . | . | . | -12.2 | . | -1.4 | . | . | .
Nc1c(C(=O)NCCN2CCOCC2)c2nc3ccccc3nc2n1-c1ccc2c(c1)OCO2 | i | 9.6 | -10.3 | ? | 8.7 | . | . | . | 10.6%
Cc1ccc(C)c(N2CCN(C(=S)Nc3ccc4nc(N5CCN(C)CC5)cc(C)c4c3)CC2)c1 | i | 46.7* | 49.0* | ? | 6.7 | 11.3 | 0.4 | 73.1* | 5.4%
Cc1ccc(C(C(=O)NCC2CCCO2)N(C(=O)c2snc(C(N)=O)c2N)c2ccc(F)cc2)o1 (stereo not given) | + | -43.0 | 46.3* | -4.6 | 13.3 | -14.4 | -4.6 | 38.9 | . | Neddyl inh conf=+
